Results as given in ChEMBL document CHEMBL1122539, “3-Substituent effect and 3-methylene substituent effect on the structure-reactivity relationship of 7 beta-(acylamino)-3-cephem-4-carboxylic acid derivatives studied by carbon-13 and IR spectroscopies” (J Med Chem, 1984).

Columns and labels:
[1] = Rate constant (Kobs) obtained from IR spectroscopy
[2] = Geometrical mean of MIC calculated from MIC values for Escherichia coli NIHJ JC-2 and Klebsiella pneumoniae SRL-1; type: functional
How it was run: (§1)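 Agar dilution on sensitivity test agar with serial twofold antibiotic dilutions. Overnight tryptosoy broth cultures of E. coli NIHJ JC-2 and K. pneumoniae SRL-1 were diluted to about 10^6 cells/mL in the same broth, and one loopful was inoculated. Plates were incubated at 37 °C for 18–20 h. MIC was the lowest concentration inhibiting visible growth. The value is the geometric mean of the two strains' MICs.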

[3] = Dissociation constant (Kobs) obtained from IR spectroscopy; f = Not detected; type: physicochemical
[4] = Geometrical mean of MIC calculated from MIC values for Escherichia coli NIHJ JC-2 and Klebsiella pneumoniae SRL-1.; type: functional
How it was run: as §1

| SMILES | 10^2 kobsd (h^-1) [1] | MIC [2] [µg/mL] | Log k [3] | MIC [4] [µg/mL] |
| --- | --- | --- | --- | --- |
| CC(=O)OCC1=C(C(=O)[O-])N2C(=O)C(NC(=O)Cc3cccs3)C2SC1.[Na+] (stereo not given) | 11.1 hr-1 | 25 | – | – |
| COC1=C(C(=O)[O-])N2C(=O)C(NC(=O)Cc3ccccc3)C2SC1.[Na+] (stereo not given) | – | – | Not detected | 17.7 |
| CS(=O)(=O)OC1=C(C(=O)[O-])N2C(=O)C(NC(=O)Cc3ccccc3)C2SC1.[Na+] (stereo not given) | 46.5 hr-1 | 8.84 | – | – |
| O=C(Cc1ccccc1)NC1C(=O)N2C(C(=O)[O-])=C(Cl)CSC12.[Na+] (stereo not given) | 15.2 hr-1 | 12.5 | – | – |
| CCOC(=O)CC1=C(C(=O)[O-])N2C(=O)C(NC(=O)Cc3ccccc3)C2SC1.[Na+] (stereo not given) | 1.82 hr-1 | > 100 | – | – |
| O=C(Cc1cccs1)[N-]C1C(=O)N2C(C(=O)[O-])=C(C[n+]3ccccc3)CSC12.[Na+] (stereo not given) | 47.3 obs | – | – | – |
| O=C(Cc1ccccc1)NC1C(=O)N2C(C(=O)[O-])=CCSC12.[Na+] (stereo not given) | 3.1 hr-1 | 8.85 | – | – |
| CC1=C(C(=O)[O-])N2C(=O)C(NC(=O)Cc3ccccc3)C2SC1.[Na+] (stereo not given) | 1.36 hr-1 | 70.7 | – | – |
